pIC50: −log10 of the molar value. Active and inactive are the calls of the source. The rule behind the calls is not given here.

Assay [1] deals with T1, Proto-oncogene tyrosine-protein kinase ROS (Homo sapiens, UniProt P08922). To be noted: HCC78, 2.5 uM.
Assay [2] concerns HCC78. Description: Induction of apoptosis in human HCC78 cells assessed as early apoptotic cells level at 2.5 uM incubated fro 48 hrs by Annexin-V FITC and propidium iodide staining based flow cytometry (reference value: 6.33%). The class given is functional.
The target in assay [3] is T1, Proto-oncogene tyrosine-protein kinase ROS. To be noted: HCC78, 2.5 uM. The source holds these as a separate data set.
Assay [4] deals with HCC78. Description: Induction of apoptosis in human HCC78 cells assessed as late apoptotic cells level at 2.5 uM incubated fro 48 hrs by Annexin-V FITC and propidium iodide staining based flow cytometry (reference value: 13.8%). It counts as functional.
In assay [5] the test system is HCC78. Description: Induction of apoptosis in human HCC78 cells assessed as viable cells level at 2.5 uM incubated fro 48 hrs by Annexin-V FITC and propidium iodide staining based flow cytometry (reference value: 80.8%). It counts as functional.
Assay [6] deals with HCC78. Description: Induction of apoptosis in human HCC78 cells assessed as necrotic cells level at 2.5 uM incubated fro 48 hrs by Annexin-V FITC and propidium iodide staining based flow cytometry (reference value: 0.06%). It counts as functional.
Assay [7] deals with T1, Proto-oncogene tyrosine-protein kinase ROS. Conditions: HCC78, 2.5 uM. This is another data set of the same source.
Assay [8] shares this target. To be noted: HCC78, 2.5 uM. This is another data set of the same source.
The subject of assay [9] is HCC78. Description: Induction of apoptosis in human HCC78 cells incubated fro 48 hrs by Annexin-V FITC and propidium iodide staining based flow cytometry. It counts as functional, cell-based.
Assay [10] deals with T1, Proto-oncogene tyrosine-protein kinase ROS. Description: Inhibition of ROS1 in human HCC78 cells assessed as reduction in STAT3 phosphorylation incubated for 48 hrs by Western blot method. It counts as cell-based. The method, boiled down:
(§1)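 HCC78 cells plated overnight in 6-well plates, treated for 48 h, then lysed in RIPA buffer with protease/phosphatase inhibitors. Equal protein loaded for SDS-PAGE and transferred to nitrocellulose. Blocked in 5% milk/TBST, probed overnight at 4 °C for p-ROS1, ROS1, p-STAT3, STAT3, p-AKT, AKT, p-ERK, ERK and GAPDH, and detected with fluorescent secondary antibodies on an infrared scanner.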

The test system of assay [11] is HCC78. Description: Induction of apoptosis in human HCC78 cells assessed as necrotic cells level at 20 nM incubated fro 48 hrs by Annexin-V FITC and propidium iodide staining based flow cytometry (reference value: 0.06%). The class given is functional.
In assay [12] the test system is HCC78. Description: Cytotoxicity in human HCC78 cells assessed as reduction in cell viability incubated for 72 hrs by MTT assay. It counts as functional, cell-based. To be noted: HCC78, 72 h. The method, boiled down:
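3000 cells per well, allowed to adhere overnight, then exposed to DMSO or a concentration series for 72 h. MTT (5 mg/ml stock) added for a further 4 h, and crystals dissolved in 10% SDS/0.1 mM HCl. A570 read. Viability expressed relative to untreated controls from at least 3 independent experiments. HCC78 cells were grown in RPMI-1640 with 10% FBS and penicillin/streptomycin at 37 °C under 5% CO2.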

Assay [13] has as its system HCC78. Description: Induction of apoptosis in human HCC78 cells assessed as late apoptotic cells level at 20 nM incubated fro 48 hrs by Annexin-V FITC and propidium iodide staining based flow cytometry (reference value: 13.8%). It counts as functional.
Assay [14] relates to HCC78. Description: Induction of apoptosis in human HCC78 cells assessed as early apoptotic cells level at 10 nM incubated fro 48 hrs by Annexin-V FITC and propidium iodide staining based flow cytometry (reference value: 6.33%). The class given is functional.
For another assay, the system named is CCD 19Lu. Description: Cytotoxicity in human CCD-19Lu cells assessed as reduction in cell viability incubated for 72 hrs by MTT assay. It counts as cell-based.
Assay [15] concerns HCC78. Description: Induction of apoptosis in human HCC78 cells assessed as early apoptotic cells level at 20 nM incubated fro 48 hrs by Annexin-V FITC and propidium iodide staining based flow cytometry (reference value: 6.33%). It counts as functional.
Assay [16] concerns the target T1, Proto-oncogene tyrosine-protein kinase ROS. Description: Inhibition of ROS1 (unknown origin) using poly (Glu,Tyr)4:1 substrate and ATP incubated for 60 mins by ELISA. Put shortly:
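Purified recombinant ROS1 on poly(Glu,Tyr)4:1-coated wells (20 μg/ml coating). Reaction run in HEPES pH 7.4 buffer with MgCl2, MnCl2, Na3VO4 and DTT, with 10 μmol/l ATP solution and compound in 1% DMSO, 60 min at 37 °C. Phosphotyrosine detected by PY99 antibody, then HRP anti-mouse IgG and o-phenylenediamine, read at A490. Inhibition calculated as % of DMSO control. IC50 derived from curves in two experiments.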

The test system of assay [17] is HCC78. Description: Induction of apoptosis in human HCC78 cells assessed as early apoptotic cells level at 5 nM incubated fro 48 hrs by Annexin-V FITC and propidium iodide staining based flow cytometry (reference value: 6.33%). It counts as functional.
In assay [18] the test system is HCC78. Description: Induction of apoptosis in human HCC78 cells assessed as viable cells level at 20 nM incubated fro 48 hrs by Annexin-V FITC and propidium iodide staining based flow cytometry (reference value: 80.8%). It counts as functional.
Assay [19] addresses T1, Proto-oncogene tyrosine-protein kinase ROS. Description: Inhibition of ROS1 in human HCC78 cells assessed as reduction in ERK phosphorylation incubated for 48 hrs by Western blot method. It counts as cell-based. The method, boiled down:
as §1

Assay [20] deals with HCC78. Description: Induction of apoptosis in human HCC78 cells assessed as late apoptotic cells level at 5 nM incubated fro 48 hrs by Annexin-V FITC and propidium iodide staining based flow cytometry (reference value: 13.8%). The class given is functional.
For assay [21], the target named is T1, Proto-oncogene tyrosine-protein kinase ROS. Description: Inhibition of ROS1 phosphorylation in human HCC78 cells incubated for 48 hrs by Western blot method. The class given is cell-based. Put shortly: as §1
The test system of assay [22] is HCC78. Description: Induction of apoptosis in human HCC78 cells assessed as viable cells level at 5 nM incubated fro 48 hrs by Annexin-V FITC and propidium iodide staining based flow cytometry (reference value: 80.8%). It counts as functional.
Assay [23] relates to HCC78. Description: Induction of apoptosis in human HCC78 cells assessed as necrotic cells level at 5 nM incubated fro 48 hrs by Annexin-V FITC and propidium iodide staining based flow cytometry (reference value: 0.06%). It counts as functional.
The subject of assay [24] is HCC78. Description: Induction of apoptosis in human HCC78 cells assessed as necrotic cells level at 10 nM incubated fro 48 hrs by Annexin-V FITC and propidium iodide staining based flow cytometry (reference value: 0.06%). It counts as functional.
The test system of assay [25] is HCC78. Description: Induction of apoptosis in human HCC78 cells assessed as late apoptotic cells level at 10 nM incubated fro 48 hrs by Annexin-V FITC and propidium iodide staining based flow cytometry (reference value: 13.8%). It counts as functional.
The subject of assay [26] is HCC78. Description: Induction of apoptosis in human HCC78 cells assessed as viable cells level at 10 nM incubated fro 48 hrs by Annexin-V FITC and propidium iodide staining based flow cytometry (reference value: 80.8%). The class given is functional.
The target of assay [27] is T1, Proto-oncogene tyrosine-protein kinase ROS. Description: Inhibition of ROS1 in human HCC78 cells assessed as reduction in AKT phosphorylation incubated for 48 hrs by Western blot method. The class given is cell-based. Put shortly: as §1

T1 sequence (P08922 whole entry): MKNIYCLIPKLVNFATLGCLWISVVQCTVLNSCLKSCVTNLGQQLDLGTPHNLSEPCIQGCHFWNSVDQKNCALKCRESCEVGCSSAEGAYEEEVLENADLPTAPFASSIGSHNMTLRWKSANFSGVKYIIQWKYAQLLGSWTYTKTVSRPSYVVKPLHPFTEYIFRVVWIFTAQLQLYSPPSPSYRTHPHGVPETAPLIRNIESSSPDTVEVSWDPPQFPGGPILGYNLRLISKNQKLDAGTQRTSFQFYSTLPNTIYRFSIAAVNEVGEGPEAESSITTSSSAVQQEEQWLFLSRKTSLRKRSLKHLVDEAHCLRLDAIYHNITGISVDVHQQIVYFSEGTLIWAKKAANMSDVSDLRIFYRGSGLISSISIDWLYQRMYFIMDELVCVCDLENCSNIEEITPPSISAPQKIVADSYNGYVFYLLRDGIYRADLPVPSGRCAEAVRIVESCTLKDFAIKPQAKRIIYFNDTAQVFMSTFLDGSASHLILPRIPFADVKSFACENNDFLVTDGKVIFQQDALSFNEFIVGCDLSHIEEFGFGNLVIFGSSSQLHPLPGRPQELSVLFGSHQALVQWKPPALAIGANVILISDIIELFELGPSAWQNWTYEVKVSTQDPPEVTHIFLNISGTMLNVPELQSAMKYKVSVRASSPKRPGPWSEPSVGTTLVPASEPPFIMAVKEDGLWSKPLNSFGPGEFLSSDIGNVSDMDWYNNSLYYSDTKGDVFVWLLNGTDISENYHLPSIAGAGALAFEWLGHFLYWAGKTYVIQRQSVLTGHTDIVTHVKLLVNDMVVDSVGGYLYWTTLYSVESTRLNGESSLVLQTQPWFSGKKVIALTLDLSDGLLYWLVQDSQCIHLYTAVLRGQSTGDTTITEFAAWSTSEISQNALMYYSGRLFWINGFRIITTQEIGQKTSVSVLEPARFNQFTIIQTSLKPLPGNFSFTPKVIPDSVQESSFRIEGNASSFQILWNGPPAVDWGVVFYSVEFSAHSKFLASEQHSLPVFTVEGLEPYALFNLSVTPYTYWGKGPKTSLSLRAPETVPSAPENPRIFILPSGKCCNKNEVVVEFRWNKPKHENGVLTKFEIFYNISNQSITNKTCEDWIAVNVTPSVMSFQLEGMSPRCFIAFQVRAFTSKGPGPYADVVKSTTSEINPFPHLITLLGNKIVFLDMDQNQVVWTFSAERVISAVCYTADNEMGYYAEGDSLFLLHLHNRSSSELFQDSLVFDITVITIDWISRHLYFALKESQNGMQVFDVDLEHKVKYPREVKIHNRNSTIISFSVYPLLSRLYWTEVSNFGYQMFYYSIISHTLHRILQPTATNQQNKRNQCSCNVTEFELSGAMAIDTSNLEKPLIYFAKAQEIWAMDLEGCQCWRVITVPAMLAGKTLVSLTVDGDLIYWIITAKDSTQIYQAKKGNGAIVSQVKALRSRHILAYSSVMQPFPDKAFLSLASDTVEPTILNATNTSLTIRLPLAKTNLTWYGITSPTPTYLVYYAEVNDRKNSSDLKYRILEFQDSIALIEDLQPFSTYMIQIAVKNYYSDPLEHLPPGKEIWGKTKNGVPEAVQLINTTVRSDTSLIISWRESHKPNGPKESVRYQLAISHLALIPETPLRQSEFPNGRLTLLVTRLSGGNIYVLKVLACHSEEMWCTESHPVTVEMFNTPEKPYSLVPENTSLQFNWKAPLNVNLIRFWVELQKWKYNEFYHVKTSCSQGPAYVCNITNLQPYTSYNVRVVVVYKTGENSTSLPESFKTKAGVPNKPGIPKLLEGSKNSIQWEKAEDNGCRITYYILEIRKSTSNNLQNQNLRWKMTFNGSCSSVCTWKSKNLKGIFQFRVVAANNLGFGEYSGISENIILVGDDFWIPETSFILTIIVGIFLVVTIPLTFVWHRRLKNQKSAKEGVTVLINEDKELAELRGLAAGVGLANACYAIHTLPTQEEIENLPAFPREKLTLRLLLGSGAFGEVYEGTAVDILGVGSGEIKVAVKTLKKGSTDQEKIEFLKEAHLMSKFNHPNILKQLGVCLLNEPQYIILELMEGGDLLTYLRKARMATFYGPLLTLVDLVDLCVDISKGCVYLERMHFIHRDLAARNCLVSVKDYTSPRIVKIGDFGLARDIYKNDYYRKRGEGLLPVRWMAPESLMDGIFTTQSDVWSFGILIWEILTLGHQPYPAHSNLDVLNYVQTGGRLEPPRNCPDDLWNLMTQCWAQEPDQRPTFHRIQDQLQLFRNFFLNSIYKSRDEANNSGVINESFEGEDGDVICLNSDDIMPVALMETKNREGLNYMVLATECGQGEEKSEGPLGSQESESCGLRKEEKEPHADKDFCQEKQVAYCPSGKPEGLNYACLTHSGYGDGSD

In the case of `C[C@@H](Oc1cc(-c2cnn(C3CCNCC3)c2)cnc1N)c1c(Cl)ccc(F)c1Cl` [CRIZOTINIB], the inhibition result in assay [1], in [3], in assay [7] and in [8] was “Active” throughout. The Activity is on record as 27.3% in the assay with HCC78 [2], 27.2% in the assay with HCC78 [4], 45.9% in the assay with HCC78 [5] and 0.662% in the assay on HCC78 [6].

`O=C1c2c(O)ccc(O)c2C(=O)c2c(NCCNCCO)ccc(NCCNCCO)c21` [MITOXANTRONE]: the Activity entry is “Dose-dependent effect” in the assay with HCC78 [9]; 0.048% with HCC78 [11]; 17.2% in the assay with HCC78 [13]; 18.6% in the assay on HCC78 [14]; 19.7% in the assay with HCC78 [15]; 16.4% in the assay with HCC78 [17]. For the same compound, the Activity in the assay on HCC78 [18] stood at 63.8%; with HCC78 [20], 16.9%; in the assay on HCC78 [22] it was 66.6%; in the assay on HCC78 [23], 0.089%; with HCC78 [24], 0.076%; with HCC78 [25], 18.7%. For the same compound, the Activity in the assay on HCC78 [26] is recorded as 66.7%. The inhibition result in assay [10], in [19], in assay [21] and in assay [27] was “Dose-dependent effect” in each case. Moreover, the pIC50 with HCC78 [12] is 7.86; in the assay with CCD 19Lu, < 6.80; in assay [16] it was 5.52.

Source of the values: ChEMBL document CHEMBL4138072, “Identification of mitoxantrone as a new inhibitor of ROS1 fusion protein in non-small cell lung cancer cells” (Medchemcomm, 2017).
